Results reported in ChEMBL document CHEMBL1128723, “Orally bioavailable benzisothiazolone inhibitors of human leukocyte elastase” (J Med Chem, 1995).

Assays:
[1] = Human tissue stability for the compound was determined by its half life time period in human liver; assay type: ADME, organism-based
Procedure, shortened: (§1)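 Liver S9 was prepared by homogenizing in 50 mM Na/K phosphate/KCl buffer and spinning at 9000g for 20 min. S9 was used at 8 mg/mL protein with an NADPH-generating system and preincubated 5 min at 37 °C. Compound was added from DMSO at 100 μM starting concentration and incubated at 37 °C. Parent disappearance was followed by RP-HPLC over time to give the half-life.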

[2] = Oral bioavailability in Beagle dogs at oral dose of 20 mg/kg and an intravenous dose of 5 mg/kg was administered; assay type: ADME, organism-based, Canis lupus familiaris; details: dog, in vivo, read-out: BA
Procedure, shortened: (§2)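 Fasted rats, beagle dogs or cynomolgus monkeys were dosed orally at 20 mg/kg (one compound at 10 mg/kg) or iv at 5 mg/kg. Vehicles were mainly 0.05% lactic acid in water (oral) or 5% dextrose/0.05% lactic acid (iv). Blood was drawn at intervals, extracted with toluene/hexane (9:1) containing internal standard, and parent quantified by reverse-phase HPLC.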

[3] = Compound was tested for plasma concentration in Beagle dogs at oral dose of 20 mg/kg and an intravenous dose of 5 mg/kg was administered; assay type: ADME, organism-based, Canis lupus familiaris; details: dog; procedure, shortened: as §2
[4] = Human tissue stability for the compound was determined by its half life time period in human blood; assay type: ADME, organism-based
[5] = target: T1, Neutrophil elastase (Homo sapiens, UniProt P08246); test: Potency of inhibition against human leukocyte elastase (HLE) expressed as an apparent binding constant
T1 sequence (P08246 whole entry): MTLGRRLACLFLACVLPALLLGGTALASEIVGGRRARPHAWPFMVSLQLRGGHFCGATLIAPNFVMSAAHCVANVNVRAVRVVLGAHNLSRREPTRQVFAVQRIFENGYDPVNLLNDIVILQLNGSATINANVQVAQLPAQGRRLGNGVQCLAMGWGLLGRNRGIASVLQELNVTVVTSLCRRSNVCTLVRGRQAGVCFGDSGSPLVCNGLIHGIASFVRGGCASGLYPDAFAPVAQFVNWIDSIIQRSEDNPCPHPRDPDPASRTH

[6] = Maximum plasma concentration in Beagle dogs at oral dose of 20 mg/kg and an intravenous dose of 5 mg/kg was administered; assay type: ADME, organism-based, Canis lupus familiaris; details: dog; procedure, shortened: as §2
[7] = Human tissue stability for the compound was determined by its half life time period in human jejunum; assay type: ADME, organism-based
Procedure, shortened: (§3)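 Jejunum (fresh-frozen animal tissue or unused human transplant tissue) was homogenized in pH 7.2 modified Ringer's buffer, spun at 9000g, and the supernatant kept. Compound was added from DMSO at 100 μM starting concentration and incubated at 37 °C, sampled at intervals. Samples were acetonitrile-quenched and parent measured by RP-HPLC to give the half-life.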

[8] = system: Cricetinae gen. sp.; test: Inhibitory activity was determined against HLE-induced hamster hemorrhage model by intravenous administration at a dose of 1 mg/kg; assay type: functional, Cricetulus griseus
[9] = system: Cricetinae gen. sp.; test: Effective dose required for the inhibition of human leukocyte elastase in the HLE-induced hamster hemorrhage model.; assay type: functional, Cricetulus griseus
[10] = Compound was tested for the half life time period in dog jejunum; assay type: ADME, organism-based, Canis lupus familiaris; procedure, shortened: as §3
[11] = Compound was tested for the half life time period in rat jejunum; assay type: ADME, organism-based; procedure, shortened: as §3
[12] = Compound was tested for the half life time period in monkey blood; assay type: ADME, tissue-based; details: simiiformes
Procedure, shortened: (§4)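 Fresh heparinized blood from rats, hamsters, beagle dogs and cynomolgus monkeys was used within 4 h of collection. Compound was added from DMSO to a starting concentration of 100 μM and incubated at 37 °C with sampling at intervals. Samples were quenched with acetonitrile/TFA and the supernatant assayed by reverse-phase HPLC for loss of parent, giving the half-life. Control incubations were run with each assay.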

[13] = Compound was tested for the half life time period in dog liver S9; assay type: ADME, Canis lupus familiaris, S9 fraction; procedure, shortened: as §1
[14] = Compound was tested for the half life time period in dog blood; assay type: ADME, organism-based, Canis lupus familiaris; procedure, shortened: as §4
[15] = system: Cricetinae gen. sp.; test: Compound was tested for effective dose required for the inhibition of human leukocyte elastase in the HLE-induced hamster hemorrhage model; assay type: functional, Cricetulus griseus
[16] = Compound was tested for in vivo bioavailability in rat; assay type: ADME, organism-based; details: read-out: Bioavailabiility; procedure, shortened: as §2
[17] = Compound was tested for in vivo bioavailability in dog; assay type: ADME, organism-based, Canis lupus familiaris; details: read-out: Bioavailabiility; procedure, shortened: as §2
[18] = Compound was tested for the half life time period in rat liver S9; assay type: ADME, S9 fraction; procedure, shortened: as §1
[19] = Compound was tested for half life time period in hamster liver S9; assay type: ADME, S9 fraction; details: cricetinae; procedure, shortened: as §1
[20] = Compound was tested for half life time period in hamster blood; assay type: ADME, organism-based; details: cricetinae; procedure, shortened: as §4
[21] = Compound was tested for the half life time period in monkey jejunum; assay type: ADME, tissue-based; details: simiiformes; procedure, shortened: as §3
[22] = Compound was tested for the half life time period in monkey liver S9; assay type: ADME, subcellular, S9 fraction; details: simiiformes; procedure, shortened: as §1
[23] = Compound was tested for in vivo bioavailability in monkey; assay type: ADME, organism-based; details: simiiformes, read-out: Bioavailabiility; procedure, shortened: as §2
[24] = Compound was tested for in vivo bioavailability in hamsters; assay type: ADME, organism-based; details: cricetinae, read-out: Bioavailabiility
[25] = Compound was tested for the half life time period in rat blood; assay type: ADME, organism-based; procedure, shortened: as §4
[26] = Compound was tested for half life time period in hamster jejunum; assay type: ADME, organism-based; details: cricetinae; procedure, shortened: as §3

Structure (SMILES)	half-life [1] [min]	bioavailability [2] [%]	half-life [3] [min]	half-life [4] [min]	Ki [5] [pM]	Cmax [6] [ng/mL]	half-life [7] [min]	other results
CC(C)c1cc(O)cc2c1C(=O)N(COC(=O)c1c(Cl)ccc(S(=O)(=O)N3CCN(C)CC3)c1Cl)S2(=O)=O	40.2	8	23	> 1200	200	220	113	
COc1cc(C(C)C)c2c(c1)S(=O)(=O)N(COC(=O)c1c(Cl)ccc(OCCN3CCCC3)c1Cl)C2=O	110	46	432	110	14	325	218	ED50 [9]: 1 mg/kg
COc1cc(C(C)C)c2c(c1)S(=O)(=O)N(COC(=O)c1c(Cl)ccc(S(=O)(=O)N(C)CCN(C)C)c1Cl)C2=O	23.9	14	74	130	13	300	80	
COc1cc(C(C)C)c2c(c1)S(=O)(=O)N(COC(=O)c1c(Cl)ccc(OCCN3CCOCC3)c1Cl)C2=O	37.3	21	137	36	13	1200	170	half-life [10]: 394 min; half-life [11]: 60.8 min; half-life [12]: 57.2 min; half-life [13]: 30.2 min; half-life [14]: 90 min; ED50 [15]: 3 mg/kg; bioavailability [16]: 1%; bioavailability [17]: 21%; half-life [18]: 12.4 min; half-life [19]: < 5 min; half-life [20]: 259 min; half-life [21]: 32.3 min; half-life [22]: 2.9 min; bioavailability [23]: < 1%; bioavailability [24]: < 3%; half-life [25]: 6 min; half-life [26]: 1.3 min
O=C1c2ccccc2S(=O)(=O)N1CSc1nnnn1-c1ccccc1				< 5				

More lines, in order of falling Ki [5], values ahead:

half-life [1] [min]	bioavailability [2] [%]	half-life [3] [min]	half-life [4] [min]	Ki [5] [pM]	Cmax [6] [ng/mL]	half-life [7] [min]	Structure (SMILES)	other results
28.9	21	78	90	11	390	99	COc1cc(C(C)C)c2c(c1)S(=O)(=O)N(COC(=O)c1c(Cl)ccc(S(=O)(=O)N3CCN(C)CC3)c1Cl)C2=O	
			< 15	11			COc1cc(C(C)C)c2c(c1)S(=O)(=O)N(COC(=O)c1c(Cl)ccc(OCC(=O)O)c1Cl)C2=O	
4.9			20	8		13	CC(C)c1cccc2c1C(=O)N(COC(=O)c1c(Cl)ccc(OCCN3CCOCC3)c1Cl)S2(=O)=O	inhibition in vivo at 1 mg/kg [8]: 87%
